According to PubChem BioAssay:
A number with no mark means an inactive call. Results filed as inconclusive are left out. Active and inactive are the calls of the source.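 How the source made its calls, unless noted: active means RAM network inhibition above 8.4% in each of two replicates, 3 SD over the compound average; inconclusive means above 8.4% inhibition in only one replicate; inactive means 8.4% inhibition or less in each replicate.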

What was measured:
[1] = S. cerevisiae growth inhibition in permissive medium (OD615), pilot counter-assay for S. cerevisiae lifespan shortening project, permissive growth control (AID 705;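 active means growth inhibition above 25% in both replicates, a cutoff set 3 SD above the mean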); settings: OD615, 24 h, at 10 µM, stronger effect = higher value
Procedure, shortened: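 System: Engineered DeaD yeast | Buffer or medium: SC raffinose/galactose permissive medium | Doses: 10 µM single dose, 0.25% DMSO | Times: 24 h exposure, 30 °C | Measured by: OD615 turbidity read | Read-out: Yeast growth inhibition indicated by reduced 24 h OD615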

[2] = S. cerevisiae growth inhibition in restrictive medium, OD615, pilot screen, restrictive growth control, yeast lifespan reduction project (AID 706;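 active means growth inhibition above a set limit, 3 SD over mean compound inhibition, in both replicates, cut at about 43% in these data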;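 further: modified DeaD lifespan yeast strain shifted to restrictive glucose medium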); settings: OD615, 48 h, at 10 µM, stronger effect = higher value
Procedure, shortened: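 Assay system: engineered S. cerevisiae DeaD strain; Buffer or medium: CSMM-D glucose medium; Dosing: 10 µM compound, 0.25% DMSO; Times: cell pre-growth 4 h, compound exposure 48 h, 30 °C; Detection: absorbance (optical density) measured at 615 nm.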

[3] = doxorubicin toxicity protection in MRP-1 cells – H69AR cells, CellTiter-Glo, duplicate, MRP-1 activator project, pilot screen (AID 807;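 active means viability increase at or above a cutoff of the median across tested compounds plus 3 SD, cut at about 8.5% in these data, passing the limit was not always enough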;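 further: compound pretreatment 18-22 h then 72 h combined with doxorubicin; 0% = doxorubicin alone and 100% = vehicle without doxorubicin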); settings: H69AR viability with doxorubicin, CellTiter-Glo luminescence; at 10 µM; stronger effect = higher value
[4] = viability of HCT116 without oncogenic beta-catenin – human colon tumor cells, pilot screen (AID 823;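 active means cell viability at or below a set limit in both duplicate runs, the limit being the all-compound median minus 4 SD, cut at about 23% in these data, passing the limit was not always enough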;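 further: 0% = wells killed by 20 µM Hyamine and 100% = untreated DMSO cell wells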); settings: HCT116 beta-catenin knockout viability, CellTiter-Glo, 60 h; at 10 µM; stronger effect = lower value
[5] = viability of PTEN-null HCT116 cells – cell-based, HCT116 clonal line, CellTiter-Glo, pilot screen (AID 824;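 active means viability at or below 27.92% in each of two runs, the all-compound median minus 4 SD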;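 further: 0% = 20 µM Hyamine control and 100% = vehicle cell control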); settings: HCT116 PTEN-deleted viability, 60 h, at 10 µM, stronger effect = lower value
[6] = RAM pathway blockade in budding yeast – dse1pr::URA3 reporter, 5-FOA selection, pilot screen (AID 869;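 active means inhibition over a set limit, the all-compound mean plus 3 SD, in both replicate runs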;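 further: 0% = DMSO wells with no growth and 100% = 10 µM 1-NA-PP1 with full growth; RAM network block rescues cells from 5-FOA so hits raise OD615 growth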); settings: S. cerevisiae dse1pr::URA3 5-FOA growth, OD615, 2 d; at 10 µM; stronger effect = higher value; strain carries analog-sensitive mutant Cbk1 kinase
[7] = RAM signaling pathway blockade in yeast – S. cerevisiae, Pdr1DBD-CYC8 efflux-inhibited sensitized strain, primary screen (AID 1298);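 further: 0% = DMSO untreated cells without growth and 100% = 10 µM 1-NA-PP1 full growth; higher means more yeast growth rescued from 5-FOA killing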; settings: S. cerevisiae cbk1-as DSE1-URA3 strain, 5-FOA growth OD615, 2 d; at 50 µM; stronger effect = higher value

| Compound | growth inhibition [1] [%] | growth inhibition [2] [%] | viability increase [3] [%] | viability [4] | viability [5] | inhibition [6] [%] | RAM network inhibition [7] [%] |
| --- | --- | --- | --- | --- | --- | --- | --- |
| CCOC(=O)C1=C(N)OC2=C(C(=O)CCC2)C1c1cccs1 (stereo unspecified) | -0.655 | 5.78 | 0.3 | 108% | 104% | 0.345 | 2.67 |
| CC1CCN(C(C(=O)Nc2ccc3c(c2)OCO3)c2ccccc2)CC1 (stereo unspecified) | 3.37 | 10.4 | -2.94 | 83.8% | 78.7% | 2.49 | 4.49 |
| Cc1cccc(C)c1OCC(O)Cn1ccnc1C (stereo unspecified) | 1.01 | 0.215 | -1.6 | 81.1% | 84.7% | 1.08 | -0.1 |
| COc1ccc(N2CCN(S(=O)(=O)c3ccc(OC)cc3)CC2)cc1 | -4.01 | 3.09 | -5.5 | 99.3% | 106% | 0.885 | 3.84 |
| COC(=O)C(C)Sc1nnc(Cc2cc(=O)[nH]c(=O)[nH]2)n1-c1cc(C)ccc1C (stereo unspecified) | -5.62 | 0.885 | -1.25 | 96% | 90.3% | 1.77 | 0.62 |
| C=CCSC1=C(C#N)C(c2ccc(C(C)C)cc2)CC(=O)N1 (stereo unspecified) | -11.6 | 8.41 | -1.41 | 92.2% | 96.3% | 0.04 | 5.66 |
| COc1ccc(CNC(=O)c2ccc3c(c2)N(C)C(=O)CS3=O)cc1 (stereo unspecified) | -1 | 7.29 | 1.48 | 103% | 97.3% | 1.41 | 2.04 |
| CCCNC(=O)CS(=O)Cc1nc(-c2cccc(OC)c2)oc1C (stereo unspecified) | -6.84 | -0.045 | -2.3 | 96.6% | 95.2% | 1.2 | -0.38 |
| CCN1CCN(C(=O)c2cc3c(-c4ccc(Cl)cc4)nn(C)c3s2)CC1 | -4.23 | 16 | -7.68 | 38.5% | 52.7% | 2.21 | 1.3 |
| CC(=O)OC1c2c(ccc3ccc(=O)oc23)OC(C)(C)C1OC(=O)CC(C)C (stereo unspecified) | -18.4 | -10 | 1.31 | 84.7% | 80.8% | 1.1 | 10 |
| CCOC(=O)N1CCN(C(=O)COc2ccc(Br)cc2)CC1 | -16.4 | 11.8 | 1.9 | 100% | 90.6% | 1.12 | 6.68 |
| O=C(NCCSCc1ccco1)c1ccc(CN2CCOCC2)cc1 | -10.4 | -27 | -1.57 | 101% | 99.7% | 1.59 | 2.06 |
| CCN(CC)CCCNC(=O)c1cc2c(=O)n(C)c3ccccc3c2n1C | -6.05 | -3.57 | -6.34 | 55.8% | 58.4% | -0.125 | 2.21 |
| COc1ccccc1N(CC(O)CN1C(=O)NC(C)(C)C1=O)S(=O)(=O)c1ccc(C)cc1 (stereo unspecified) | -7.72 | -4.29 | -0.66 | 101% | 99.9% | 1.41 | 5.03 |
| COc1ccc(Nc2oc(-c3ccccc3Cl)nc2C#N)cc1 | 9.48 | 0.98 | -8 | 6.01% (active) | 8.29% (active) | 1.94 | 7.73 |
| COc1cc(OC)cc(C(=O)Nc2cccc(NC(C)=O)c2)c1 | -2.19 | -3.84 | -2.31 | 111% | 108% | 2.15 | 2.04 |
| CCOC(=O)C1CCN(S(=O)(=O)c2ccc3c4c(cccc24)C(=O)N3)CC1 | -4.42 | -7.67 | -3.39 | 96.5% | 85.7% | 1.76 | 2.83 |
| COc1ccc(C2CC(c3cccc(OC)c3)n3nc(N)nc3N2)cc1 (stereo unspecified) | -5.42 | 9.84 | 1.37 | 100% | 92.7% | 2.04 | -1.58 |
| COc1cccc(C2=N/C(=C\N(C)C)C(=O)O2)c1 | 1.7 | 11.6 | -0.29 | 94.7% | 102% | -0.855 | 2.96 |
| Cn1c(C(=O)NCCc2ccsc2)cc2c(=O)n(C)c3ccccc3c21 | -13.2 | -8.68 | -4.49 | 105% | 92.2% | 2.64 | 4.41 |
| CCOc1ccc(N2C(=O)CC(N3CCN(C4CCc5ccccc5C4)CC3)C2=O)cc1 (stereo unspecified) | 2.08 | 0.34 | -1.42 | 94.6% | 93.1% | 1.93 | 1.53 |
| Cc1nc2ccc(S(=O)(=O)NC(C(=O)N3CCC(C)CC3)C(C)C)cc2s1 (stereo unspecified) | -13.4 | -2.64 | -2.02 | 93.9% | 89% | 2.38 | 2.55 |
| COc1cccc(C2c3c(oc4ccc(F)cc4c3=O)C(=O)N2CCCN2CCOCC2)c1 (stereo unspecified) | -9.58 | -6.59 | -1.59 | 105% | 105% | 1.25 | 4.33 |
| Cc1nc(CC(=O)c2c(C)cc(O)cc2O)cs1 | -12.2 | 1.06 | 2.92 | 90.5% | 95.9% | -0.335 | 1.48 |

| Compound | growth inhibition [1] [%] | growth inhibition [2] [%] | viability increase [3] [%] | viability [4] | viability [5] | inhibition [6] [%] | RAM network inhibition [7] [%] |
| --- | --- | --- | --- | --- | --- | --- | --- |
| O=C1C(C=NCCCN2CCOCC2)=C(O)c2ccccc21 | -1.9 | 10.5 | -4.78 | 98.6% | 90.2% | 0.71 | 5.89 |
| O=C1NCC2=C1C(c1ccc(Br)cc1)Nc1ccccc1N2 (stereo unspecified) | -14.3 | -0.565 | 0.99 | 106% | 96.1% | -0.645 | -2.69 |
| O=C(Nc1ccc2c(c1)OCO2)C1COc2ccccc2O1 (stereo unspecified) | -13.5 | -5.98 | -3.15 | 91.9% | 99.8% | 2.16 | 3.35 |
| Cc1cc(C)n(C(=O)CCN2C(=O)c3ccccc3C2=O)n1 | -14.3 | 5.39 | 2 | 94.9% | 103% | -0.64 | -0.15 |
| COCCNC(=O)Cn1ncc2ccsc2c1=O | -1.34 | 5.16 | 0.35 | 107% | 100% | 2.33 | 4.98 |
| CCOc1ccc(N(CC(=O)NCc2cccs2)S(=O)(=O)c2c(C)noc2C)cc1 | -17.4 | -7.87 | -2.25 | 95.1% | 94.7% | 1.49 | 6.62 |
| COc1ccc(-n2c(C)nc3c(cnn3-c3ccc(C)c(C)c3)c2=O)cc1 | -13.7 | 8.51 | 2.3 | 86% | 79% | 2.09 | 5.89 |
| COC(=O)c1oc2ccc(Br)cc2c1NC(=O)CCCN1C(=O)c2ccccc2C1=O | -10.3 | -14.3 | 0.98 | 97.7% | 98.5% | 2.69 | 7.77 |
| COc1ccc(S(=O)(=O)N2CCC(C(=O)N3CCOCC3)CC2)cc1OC | -15.4 | -6.63 | -0.87 | 91.5% | 94.8% | 0.825 | 2.43 |
| O=C(CN1CCOc2ccccc21)N1CCN(c2cccc(Cl)c2)CC1 | 6 | 18.6 | -4.17 | 84.1% | 84.4% | 2.77 | 4.14 |
| CCOC(=O)Cc1cnc(NC(=O)c2ccccc2)s1 | 6.17 | 5.05 | -1.51 | 92.3% | 89.6% | 0.365 | 2.27 |
| Cc1ccccc1-n1nc2c(c1NC(=O)c1cccc(F)c1)CS(=O)C2 (stereo unspecified) | -8.75 | 5.54 | 0.96 | 98.8% | 98.5% | 0.835 | 7.75 |
| COCCOC(=O)c1[nH]c2c(c1C)C(=O)CC(c1cc(OC)ccc1OC)C2 (stereo unspecified) | -16.8 | -12.3 | -6.01 | 38.6% | 34.5% | 2.09 | 9.43 |
| Cc1c(N=C/C=C/c2ccccc2)cnn1C | -8.46 | -12.3 | -5.08 | 91.7% | 90.5% | 1.85 | 3.36 |
| CCOCCCNC(=O)C(c1ccc(C)cc1)N(Cc1ccc2c(c1)OCO2)C(=O)CNC(C)=O (stereo unspecified) | -8.64 | 0.77 | 0.84 | 100% | 102% | 0.88 | 2.3 |
| O=C(COC(=O)c1cnccn1)c1ccc2c(c1)CCCC2 | -11.3 | -17.1 | -1.19 | 91.9% | 88.6% | 1.32 | 1.14 |
| Cc1cc(C(=O)Nc2cccnc2)on1 | -5.72 | -5.71 | -1.86 | 103% | 93.4% | 0.355 | 2.08 |
| CCCC(=O)c1ccc(N2CCCCCC2)c(F)c1 | -13.2 | -2.93 | 3.64 | 85.9% | 87.3% | 1.73 | 1.5 |
| CCCC(=O)c1cc(F)c(N2CCN(S(=O)(=O)c3ccccc3)CC2)cc1C | -7.04 | -27.6 | 1.53 | 90.3% | 88.5% | 3.01 | 3.18 |
| CCOC(=O)N1CCN(C(=O)C2CCCN(Cc3nc(-c4ccc(Cl)cc4)oc3C)C2)CC1 (stereo unspecified) | 2.57 | -13.2 | -4.13 | 37.9% | 46.5% | 0.12 | 3.55 |
| O=C(NCC(c1ccc(F)cc1)N1CCOCC1)c1ccc(Br)o1 (stereo unspecified) | -9.34 | -13.2 | -1.97 | 86.3% | 81.8% | 2.88 | 1.24 |
| O=C(c1ccc(S(=O)(=O)N2CCCCC2)cc1)N1CCN=C1SCc1cccnc1 | -1.57 | -2.72 | 1.27 | 89.4% | 89.3% | 1.77 | 4.85 |
| CSc1nnc2n(-c3ccc(C)cc3)c(=O)c3c4c(sc3n12)COC(C(C)C)C4 (stereo unspecified) | -18.2 | -3.12 | -4.07 | 37.3% | 31.6% | -0.285 | 7.91 |
| CC(=O)Nc1ccc(NC(=O)CSc2nccn2Cc2ccccc2)cc1 | -0.94 | 3.38 | -1.64 | 86.9% | 88.8% | -0.265 | 0.96 |
